Values after ≈ are worked out from the molar mass of the structure shown. Active and inactive are the calls of the source. The rule behind the calls is not given here.
What was measured:
[1] = system: Lu1; assay: Cytotoxicity against human Lu1 cells; format: functional; details: read-out: ED50 (the source's name)
Summary of the method: (§1)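 Panel of three human cancer lines (Lu1, LNCaP, MCF-7). Cytotoxicity expressed as ED50 in µg/mL.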

[2] = system: LNCaP; assay: Cytotoxicity against human LNCAP cells; format: functional; details: read-out: ED50 (the source's name); summary of the method: as §1
[3] = system: MCF7; assay: Cytotoxicity against human MCF7 cells; format: functional; details: read-out: ED50 (the source's name); summary of the method: as §1
[4] = system: MCF7; assay: Inhibition of human MCF7 cells propagated in hollow fibers via subcutaneous site of immunodeficient NCr nu/nu mouse at 10 to 40 mg/kg, ip once daily after 7 days of implantation; format: functional, organism-based
Summary of the method: (§2)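 In vivo hollow fiber model in immunodeficient mice. Fibers loaded with Lu1, LNCaP or MCF-7 cells were implanted subcutaneously or intraperitoneally. Vehicle or drug was given ip once daily at 10, 20 or 40 mg/kg on days 3-6 after implantation. Mice were sacrificed on day 7, and fibers were retrieved and analysed for growth inhibition versus vehicle.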

[5] = system: Lu1; assay: Inhibition of human Lu1 cells propagated in hollow fibers via subcutaneous site of immunodeficient NCr nu/nu mouse at 10 to 40 mg/kg, ip once daily after 7 days of implantation; format: functional, organism-based; summary of the method: as §2
[6] = system: LNCaP; assay: Inhibition of human LNCAP cells propagated in hollow fibers via intraperitoneal site of immunodeficient NCr nu/nu mouse at 10 to 40 mg/kg, ip once daily after 7 days of implantation relative to control; format: functional; details: dose mg/kg 10-40; summary of the method: as §2

C=C(CO)[C@H]1Cc2c(ccc3c2O[C@@H]2COc4cc(OC)c(OC)cc4[C@]2(O)C3=O)O1 [DABINOL] gave an EC50 [1] of 3.1 µg/mL (≈ 7.27 µM), an EC50 [2] of 5.4 µg/mL (≈ 12.7 µM) and an EC50 [3] of 13.1 µg/mL (≈ 30.7 µM).
C=C(CO)[C@H]1Cc2c(ccc3c2O[C@@H]2COc4cc(OC)c(OC)cc4[C@@H]2C3=O)O1 [AMORPHIGENIN] gave an EC50 [1] of 4.8 µg/mL (≈ 11.7 µM), an EC50 [2] of 7.9 µg/mL (≈ 19.2 µM) and an EC50 [3] of over 20 µg/mL.
COc1ccc(C2COc3c(ccc4c3C=CC(C)(CCC=C(C)C)O4)C2)c(O)c1 (stereo not given) [HEMINITIDULAN] gave an EC50 [1] of over 5 µg/mL, an EC50 [2] of over 5 µg/mL and an EC50 [3] of over 5 µg/mL.
CC1(C)C=Cc2c(cc(O)c3c2OCC(c2cc4c(cc2O)OCO4)C3=O)O1 (racemic) [DISCOLORANONE A] was tested, and the EC50 [1] was over 5 µg/mL, the EC50 [2] was over 5 µg/mL and the EC50 [3] was over 5 µg/mL.
For COc1ccc([C@H]2COc3cc4c(c(O)c3C2=O)C=CC(C)(CCC=C(C)C)O4)c(O)c1O (stereo partly drawn) [(3S)-ISODISCOLORANONE B], the EC50 [1] was over 5 µg/mL, the EC50 [2] was over 5 µg/mL and the EC50 [3] was over 5 µg/mL.
COc1ccc([C@H]2COc3c(ccc4c3C=CC(C)(CCC=C(C)C)O4)C2)c(O)c1O (stereo not given in full) [NITIDULIN] was tested, and the EC50 [1] was 4.2 µg/mL (≈ 9.94 µM), the Activity [4] was “inactive” and the EC50 [2] was 4.1 µg/mL (≈ 9.7 µM). The EC50 [3] was 3.5 µg/mL (≈ 8.28 µM), the Activity [5] was “inactive” and the “inhibition (INH)” value [6] was 49%.
COc1ccc([C@]2(O)COc3c(ccc4c3C=CC(C)(C)O4)C2)c(O)c1 gave an EC50 [1] of over 5 µg/mL, an EC50 [2] of over 5 µg/mL and an EC50 [3] of over 5 µg/mL.
Molecule CC1(C)C=Cc2c(ccc3c2OCC2c4cc5c(cc4OC32)OCO5)O1 (stereo not given) [LEIOCARPIN] has an EC50 [1] of over 5 µg/mL, an EC50 [2] of over 5 µg/mL and an EC50 [3] of over 5 µg/mL.
With CC1(C)C=Cc2c(c(O)cc3c2OC[C@@H]2c4cc5c(cc4O[C@H]32)OCO5)O1 the EC50 [1] was over 5 µg/mL, the EC50 [2] was over 5 µg/mL and the EC50 [3] was over 5 µg/mL.
CC(C)=CCCC1(C)C=Cc2c(ccc3c2OCC(c2cc4c(cc2O)OCO4)C3)O1 (stereo not given) [NITIDULAN] showed an EC50 [1] of over 5 µg/mL, an EC50 [2] of over 5 µg/mL and an EC50 [3] of over 5 µg/mL.
CC1(C)C=Cc2c(cc3c(c2O)C(=O)[C@@H](c2cc4c(cc2O)OCO4)CO3)O1 [(3S)-ISODISCOLORANONE A] showed an EC50 [1] of over 5 µg/mL, an EC50 [2] of over 5 µg/mL and an EC50 [3] of over 5 µg/mL.
CC1(C)C=Cc2c(c(O)cc3c2OCC(c2cc4c(cc2O)OCO4)C3)O1 (stereo not given) [LEIOCINOL] was tested, and the EC50 [1] was over 5 µg/mL, the EC50 [2] was over 5 µg/mL and the EC50 [3] was over 5 µg/mL.
CC1(C)C=Cc2c(ccc3c2OCC(c2cc4c(cc2O)OCO4)C3)O1 (stereo not given) [LEIOCIN] was tested, and the EC50 [1] was over 5 µg/mL, the EC50 [2] was over 5 µg/mL and the EC50 [3] was over 5 µg/mL.
Work on COc1ccc([C@H]2COc3c4c(cc(O)c3C2=O)OC(C)(CCC=C(C)C)C=C4)c(O)c1O (stereo not given in full) [DISCOLORANONE] yielded an EC50 [1] of 9.6 µg/mL (≈ 21.2 µM), an EC50 [2] of 6.4 µg/mL (≈ 14.1 µM) and an EC50 [3] of 3.6 µg/mL (≈ 7.96 µM).
